Experimental data taken from ChEMBL document CHEMBL4196125, “Identification of N-Benzyl 3,5-Dinitrobenzamides Derived from PBTZ169 as Antitubercular Agents” (ACS Med Chem Lett, 2018).
In brackets after ≈: the same amount, converted by molar mass. Activity calls are given as the source filed them. The rule behind the calls is not given here.

Tests used:
[1] = tested on: Mycobacterium tuberculosis; assay: Antitubercular activity against drug-sensitive Mycobacterium tuberculosis H37Rv ATCC 27294 measured after 7 days by microplate alamar blue assay; type: functional; details: for MIC90: H37Rv ATCC 27294, 168 h
In short: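 Microplate Alamar Blue Assay against strain H37Rv ATCC27294. MIC is the lowest concentration giving more than 90% reduction in fluorescence relative to the mean of replicate bacterium-only controls.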

[2] = Tmax in mouse at 50 mg/kg, po administered as single dose; type: ADME, organism-based; details: in vivo
In short: (§1)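 Mice (n = 3) received one oral 50 mg/kg dose; plasma levels were followed to derive T1/2 (h), Tmax (h), Cmax (ng/mL) and AUC0-∞ (h·ng/mL).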

[3] = Cmax in mouse at 50 mg/kg, po administered as single dose; type: ADME, organism-based; design: dose 50 mg/kg, route oral; details: in vivo; in short: as §1
[4] = AUC (0 to infinity) in mouse at 50 mg/kg, po administered as single dose; type: ADME, organism-based; design: dose 50 mg/kg, route oral, time infinity; details: in vivo; in short: as §1
[5] = Half life in mouse at 50 mg/kg, po administered as single dose; type: ADME, organism-based; details: in vivo; in short: as §1
[6] = tested on: Mus musculus; assay: Acute toxicity in mouse assessed as survival at 500 mg/kg, po administered as single dose measured for 7 days; type: organism-based; details: in vivo, 168 h

Structure (SMILES) | MIC90 [1] [µg/mL] | further results
CN1CCN(c2ccc(CNC(=O)c3cc([N+](=O)[O-])cc([N+](=O)[O-])c3)cc2)CC1 | 4 (≈ 10 µM) | –
O=C(NCc1ccc(N2CCSCC2)cc1)c1cc([N+](=O)[O-])cc([N+](=O)[O-])c1 | 0.0625 (≈ 0.155 µM) | Tmax [2]: 2.75 h; Cmax [3]: 19 ng/mL; AUC(0-inf) [4]: 41.1 ng·h/mL; half-life [5]: 3.3 h; Activity [6]: Non-Toxic
O=C(NCc1ccc(N2CCCCC2)cc1)c1cc([N+](=O)[O-])cc([N+](=O)[O-])c1 | 2 (≈ 5.2 µM) | –
O=C(NCc1ccc(N2CCCCC2)cc1)c1cc([N+](=O)[O-])cc(C(F)(F)F)c1 | 0.25 (≈ 0.614 µM) | –
O=C(NCc1ccc(N2CC3CCCCC3C2)cc1)c1cc([N+](=O)[O-])cc(C(F)(F)F)c1 (stereo not drawn) | 0.5 (≈ 1.12 µM) | –
O=C(NCc1ccc(N2CCN(c3ccc(F)cc3)CC2)cc1)c1cc([N+](=O)[O-])cc([N+](=O)[O-])c1 | 0.0625 (≈ 0.13 µM) | Tmax [2]: 1.08 h; Cmax [3]: 15 ng/mL; AUC(0-inf) [4]: 219 ng·h/mL; half-life [5]: 13.6 h; Activity [6]: Non-Toxic
O=C(NCc1ccc(N2CC3CCCCC3C2)cc1)c1cc([N+](=O)[O-])cc([N+](=O)[O-])c1 (stereo not drawn) | 0.0625 (≈ 0.147 µM) | Activity [6]: Non-Toxic
O=C(NCCN1CCN(CC2CCCCC2)CC1)c1cc([N+](=O)[O-])cc(C(F)(F)F)c1 | 0.0781 to 4 (≈ 0.177 to 9.04 µM) | –
CN1CCN(c2ccc(CNC(=O)c3cc([N+](=O)[O-])cc(C(F)(F)F)c3)cc2)CC1 | > 8 | –
O=C(NCc1ccc(N2CCC(c3ccc(OC(F)(F)F)cc3)CC2)cc1)c1cc([N+](=O)[O-])cc([N+](=O)[O-])c1 | 0.0625 (≈ 0.115 µM) | Tmax [2]: 0.83 h; Cmax [3]: 366 ng/mL; AUC(0-inf) [4]: 3260 ng·h/mL; half-life [5]: 5.52 h; Activity [6]: Non-Toxic
O=C(NCCN1CCN(c2ccccc2)CC1)c1cc([N+](=O)[O-])cc(C(F)(F)F)c1 | – | Activity [1]: Active
O=C(NCc1ccc(N2CCC(C(F)(F)F)CC2)cc1)c1cc([N+](=O)[O-])cc([N+](=O)[O-])c1 | 0.0625 (≈ 0.138 µM) | Tmax [2]: 0.92 h; Cmax [3]: 1720 ng/mL; AUC(0-inf) [4]: 5600 ng·h/mL; half-life [5]: 3.63 h; Activity [6]: Non-Toxic
O=C(NCc1ccc(N2CCC(C(F)(F)F)CC2)cc1)c1cc([N+](=O)[O-])cc(C(F)(F)F)c1 | 0.0625 (≈ 0.131 µM) | –
O=C(NCc1ccc(N2CCOCC2)cc1)c1cc([N+](=O)[O-])cc(C(F)(F)F)c1 | > 8 | –
O=C(NCc1ccc(N2CCC(Oc3ccc(OC(F)(F)F)cc3)CC2)cc1)c1cc([N+](=O)[O-])cc(C(F)(F)F)c1 | 2 (≈ 3.43 µM) | –
O=C(NCc1ccc(N2CCN(c3ccccn3)CC2)cc1)c1cc([N+](=O)[O-])cc(C(F)(F)F)c1 | 1 (≈ 2.06 µM) | –

Structure (SMILES) | MIC90 [1] [µg/mL] | further results
O=C(NCc1ccc(N2CCN(c3ccncc3)CC2)cc1)c1cc([N+](=O)[O-])cc(C(F)(F)F)c1 | 8 (≈ 16.5 µM) | –
O=C(NCc1ccc(N2CCOCC2)cc1)c1cc([N+](=O)[O-])cc([N+](=O)[O-])c1 | > 8 | –
CC(C)N1CCN(c2ccc(CNC(=O)c3cc([N+](=O)[O-])cc([N+](=O)[O-])c3)cc2)CC1 | 4 (≈ 9.36 µM) | –
O=C(NCc1ccc(N2CCSCC2)cc1)c1cc([N+](=O)[O-])cc(C(F)(F)F)c1 | 0.125 (≈ 0.294 µM) | –
O=C(NCc1ccc(N2CCN(c3ccccn3)CC2)cc1)c1cc([N+](=O)[O-])cc([N+](=O)[O-])c1 | 1 (≈ 2.16 µM) | –
NNC(=O)c1ccncc1 [ISONIAZID] | 0.0781 (≈ 0.569 µM) | –
CO[C@H]1/C=C/O[C@@]2(C)Oc3c(C)c(O)c4c(O)c(c(/C=N/N5CCN(C)CC5)c(O)c4c3C2=O)NC(=O)/C(C)=C\C=C\[C@H](C)[C@H](O)[C@@H](C)[C@@H](O)[C@@H](C)[C@H](OC(C)=O)[C@@H]1C [RIFAMPIN] | 0.0781 (≈ 0.0949 µM) | –
O=c1nc(N2CCN(CC3CCCCC3)CC2)sc2c([N+](=O)[O-])cc(C(F)(F)F)cc12 [MACOZINONE] | 0.0625 (≈ 0.137 µM) | –
O=C(NCc1ccc(N2CCC(c3ccc(OC(F)(F)F)cc3)CC2)cc1)c1cc([N+](=O)[O-])cc(C(F)(F)F)c1 | 0.5 (≈ 0.881 µM) | –
O=C(NCCNc1ccc([N+](=O)[O-])cc1)c1cc([N+](=O)[O-])cc(C(F)(F)F)c1 | – | Activity [1]: Active
CC(C)N1CCN(c2ccc(CNC(=O)c3cc([N+](=O)[O-])cc(C(F)(F)F)c3)cc2)CC1 | 8 (≈ 17.8 µM) | –
O=C(NCc1ccc(N2CCN(c3ccncc3)CC2)cc1)c1cc([N+](=O)[O-])cc([N+](=O)[O-])c1 | 2 (≈ 4.32 µM) | –
O=C(NCc1ccc(N2CCN(c3ccc(F)cc3)CC2)cc1)c1cc([N+](=O)[O-])cc(C(F)(F)F)c1 | 0.5 (≈ 0.995 µM) | –
O=C(NCc1ccc(N2CCC(Oc3ccc(OC(F)(F)F)cc3)CC2)cc1)c1cc([N+](=O)[O-])cc([N+](=O)[O-])c1 | 0.5 (≈ 0.892 µM) | –
O=C(NCCNc1ccc(Br)cc1)c1cc([N+](=O)[O-])cc(C(F)(F)F)c1 | – | Activity [1]: Active
COc1ccc(OCCNC(=O)c2cc([N+](=O)[O-])cc(C(F)(F)F)c2)cc1 | 1 (≈ 2.6 µM) | –
